Source: ChEMBL document CHEMBL1148512, “Fluorophor-labeled spermidine derivatives as fluorescent markers in optical tumor imaging” (Bioorg Med Chem Lett, 2006)
Active and inactive are the calls of the source. No cut-off for these calls is given here.

What was measured:
B16 [1] = assay: Cellular uptake in mouse B16 cells; format: ADME, cell-based
Outline: (§1)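 Cultured tumour cells grown on coverslips, incubated with 50 µM dye conjugate for 1, 4 and 24 h, then imaged by confocal laser scanning microscopy. Parallel incubations were run with benzyl viologen, a polyamine uptake inhibitor. B16 cells were also co-cultured with 3T3YMT-MP non-tumour cells, which express yellow fluorescent protein in mitochondria. Unlabelled cells served as reference.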

MH3924A [2] = assay: Cytotoxicity against rat MH3924A cells assessed as inhibition of colony formation at 25 uM after 4 hrs; format: functional, cell-based
Outline: (§2)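 Colony forming assay in MH3924A and B16 cells. Cells were exposed to dye for 4 h (1–250 µM tested across dyes) and colonies were scored 8 days later. Colony formation is expressed as percent of untreated controls.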

B16 [3] = assay: Cytotoxicity against mouse B16 cells assessed as inhibition of colony formation at 25 uM after 4 hrs; format: functional, cell-based; outline: as §2
MH3924A [4] = assay: Cellular uptake in rat MH3924A cells; format: ADME, cell-based; outline: as §1
Mus musculus [5] = species on record: Mus musculus; assay: Distribution in muscle of MH3924A hepatoma bearing nude Balc C nu/nu mouse by fluorescence imaging; format: ADME, organism-based, Muscle tissue; settings: in vivo
Outline: (§3)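 Male Balb/c nu/nu nude mice (about 20 g) carrying subcutaneous MH3924A rat hepatoma (3–8 mm diameter). Dye given as an iv bolus via lateral tail vein, 500 lmol/kg; PBS-injected controls. Under ip ketamine/xylazine (1 mL/kg), open surgery with chest or abdominal incision. Cooled CCD imaging at 10 min, 1 h and 4 h, 60 s exposure, about 5 cm distance. Photon counts summed per equal-size region of interest (11.6 mm2) over 1 min.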

Mus musculus [6] = species on record: Mus musculus; assay: Distribution in lung of MH3924A hepatoma bearing nude Balc C nu/nu mouse by fluorescence imaging; format: ADME, organism-based; settings: in vivo; outline: as §3
MH3924A [7] = assay: Increase in fluorescence in rat MH3924A cells after 24 hrs relative to control; format: functional, cell-based
Outline: (§4)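 Quantitative uptake assay: tumour cells incubated with dye for 24 h. Cell-associated fluorescence is expressed as percent increase over unlabelled tumour cells.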

MH3924A [8] = assay: Cellular uptake in rat MH3924A cells xenografted in nude Balc C nu/nu mouse by fluorescence imaging; format: ADME, cell-based; settings: in vivo; outline: as §3
B16 [9] = assay: Increase in fluorescence in mouse B16 cells after 24 hrs relative to control; format: functional, cell-based; outline: as §4
Mus musculus [10] = species on record: Mus musculus; assay: Distribution in bladder of MH3924A hepatoma bearing nude Balc C nu/nu mouse by fluorescence imaging; format: ADME, organism-based, Urinary bladder; settings: in vivo; outline: as §3

SMILES	Drug uptake (B16 [1])	Activity (MH3924A [2])	Activity (B16 [3])	Drug uptake (MH3924A [4])	Drug uptake (Mus musculus [5])	Drug uptake (Mus musculus [6])	Drug uptake (MH3924A [7])	Drug uptake (MH3924A [8])	Drug uptake (B16 [9])	Drug uptake (Mus musculus [10])
Cc1cc2cc3cc(C)c(NC(=O)CC(N)C(=O)NCCCCNCCCN)cc3nc2cc1N (stereo not drawn) [ASPARTYL(ACRIDINE YELLOW G)SPERMIDINE]	Active	Active	Active	Active	–	–	–	–	–	–
NCCCNCCCCNC(=O)C[C@H](NC(=O)c1ccc(-c2c3ccc(=O)cc-3oc3cc(O)ccc23)c(C(=O)O)c1)C(=O)NCC(=O)NCC(N)=O	Not Active	–	–	Not Active	–	–	–	–	–	–
CNc1ccccc1C(=O)NCCCCNCCCN	–	–	–	Active	Not Active	Not Active	16%	Active	19%	Active
